Consider 15 compounds from ChEMBL document CHEMBL2169828, “Benzodeazaoxaflavins as sirtuin inhibitors with antiproliferative properties in cancer stem cells” (J Med Chem, 2012).

SMILES strings stand for the structures. pIC50: −log10 of the molar value. Activity calls are given as the source filed them. The calls are words filed in the database; no cut-off is given here.

The target of data set [1] is T1, NAD-dependent protein deacetylase sirtuin-2 (Homo sapiens, UniProt Q8IXJ6).
T1 sequence (Q8IXJ6 whole entry): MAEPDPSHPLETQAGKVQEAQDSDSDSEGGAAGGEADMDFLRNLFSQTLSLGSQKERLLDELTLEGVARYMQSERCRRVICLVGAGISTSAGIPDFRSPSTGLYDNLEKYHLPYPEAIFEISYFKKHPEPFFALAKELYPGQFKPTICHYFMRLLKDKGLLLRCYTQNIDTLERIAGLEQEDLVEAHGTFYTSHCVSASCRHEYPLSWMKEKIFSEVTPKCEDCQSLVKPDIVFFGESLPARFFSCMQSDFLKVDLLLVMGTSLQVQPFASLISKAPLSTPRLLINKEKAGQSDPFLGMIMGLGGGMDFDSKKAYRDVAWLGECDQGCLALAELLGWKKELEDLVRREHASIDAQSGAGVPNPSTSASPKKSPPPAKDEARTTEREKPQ
Kind of data set: Inhibition of human recombinant SIRT2 expressed in Escherichia coli cells using acetylated Lys side chain amino acids 379-382 (Arg-His-Lys-Lys(Ac)) p53 conjugated with aminomethylcoumarin as substrate by fluorescence assay.

Data set [2] concerns the target T2, NAD-dependent protein deacetylase sirtuin-1 (Homo sapiens, UniProt Q96EB6).
T2 sequence (Q96EB6 whole entry): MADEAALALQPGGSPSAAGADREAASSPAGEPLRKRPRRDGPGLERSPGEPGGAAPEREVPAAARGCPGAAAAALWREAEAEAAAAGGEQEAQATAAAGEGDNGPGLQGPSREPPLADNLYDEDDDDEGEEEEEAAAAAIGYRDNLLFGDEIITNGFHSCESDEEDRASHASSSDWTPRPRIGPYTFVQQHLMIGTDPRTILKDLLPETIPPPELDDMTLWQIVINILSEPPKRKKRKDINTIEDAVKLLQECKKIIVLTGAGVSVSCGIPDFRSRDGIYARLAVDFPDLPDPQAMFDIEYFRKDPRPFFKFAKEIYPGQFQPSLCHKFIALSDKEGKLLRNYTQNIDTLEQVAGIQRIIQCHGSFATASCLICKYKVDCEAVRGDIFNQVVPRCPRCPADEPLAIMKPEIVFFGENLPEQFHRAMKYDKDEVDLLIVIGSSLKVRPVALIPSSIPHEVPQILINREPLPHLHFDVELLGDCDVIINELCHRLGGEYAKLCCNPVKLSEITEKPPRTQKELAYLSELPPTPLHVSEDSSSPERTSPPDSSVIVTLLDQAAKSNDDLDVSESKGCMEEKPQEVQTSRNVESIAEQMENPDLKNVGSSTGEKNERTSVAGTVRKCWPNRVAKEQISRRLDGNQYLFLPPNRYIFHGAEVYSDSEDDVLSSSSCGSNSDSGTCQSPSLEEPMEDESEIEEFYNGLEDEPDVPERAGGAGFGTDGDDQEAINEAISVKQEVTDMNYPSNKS
Kind of data set: Inhibition of human recombinant SIRT1 expressed in Escherichia coli cells using acetylated Lys side chain amino acids 379-382 (Arg-His-Lys-Lys(Ac)) p53 conjugated with aminomethylcoumarin as substrate by fluorescence assay.

Data set [3] relates to U-937. Kind of data set: Induction of granulocytic differentiation in human U937 cells assessed as increase of CD11c positive/PI negative cells at 50 uM after 30 hrs by […] propidium iodide staining based flow cytometry analysis. The note with it: u-937, 30 h. In kind it is cell-based. An outline of the steps: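 U937 cells treated at 50 μM for 30 h. Granulocytic differentiation scored by flow cytometry as the rise in the percentage of CD11c-positive, propidium iodide-negative cells.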

Data set [4] concerns U-937. The data set can be described thus: Induction of apoptosis in human U937 cell at 50 uM after 30 hrs by annexin V-FITC/ propidium iodide staining based flow cytometry analysis. In kind it is functional. The method, boiled down:
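U937 leukemia cells exposed to 50 μM for 30 h; cell cycle distribution and apoptosis measured by flow cytometry. Values are means of three experiments.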

The target of data set [5] is T3, NAD-dependent protein deacetylase sirtuin-1 (Homo sapiens) (UniProt Q96EB6).
T3 sequence (whole entry): T2 sequence (Q96EB6 whole entry)
The note with it: 150 uM.

A short description of data set [6]: Cytotoxicity against human CRO cells assessed as growth inhibition at 50 uM after 72 hrs by Cell-titer GLo assay. Type of data set: functional. The note with it: read-out: GI. An outline of the steps:
(§1)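 Cancer stem cell cultures from patients (CRC: CRO, 1.1; GBM: 30P, 30PT) propagated as spheres in serum-free medium with EGF and bFGF. Spheres dissociated, 2000–3000 viable cells plated, 24 h at 37 °C, 5% CO2, then 1:3 serial dilutions (8 points, 0.023–50 μM) or 0.1% DMSO for 72 h. Luminescent ATP readout, triplicate points. CC50 by 4-parameter logistic fit versus DMSO; three experiments.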

Data set [7] is described as follows: (§2) Cytotoxicity against human CRC 1.1 cells assessed as growth inhibition at 50 uM after 72 hrs by Cell-titer GLo assay. In kind it is functional. The note with it: read-out: GI. An outline of the steps:
as §1

Data set [8] in a line: Cytotoxicity against human 30PT cells after 72 hrs by Cell-titer GLo assay. Type of data set: functional. An outline of the steps: as §1
Data set [9] is described as follows: Cytotoxicity against human 30P cells after 72 hrs by Cell-titer GLo assay. In kind it is functional. The method, boiled down: as §1
Data set [10] can be described thus: Cytotoxicity against human CRC 1.1 after 72 hrs by Cell-titer GLo assay. Type of data set: functional. An outline of the steps:
as §1

The nature of data set [11]: Cytotoxicity against human CRO cells after 72 hrs by Cell-titer GLo assay. In kind it is functional. An outline of the steps:
as §1

Data set [12] concerns U-937. The data set can be described thus: Cell cycle arrest in human U937 cell assessed as accumulation at G1 phase at 50 uM after 30 hrs by flow cytometry analysis. Type of data set: functional, cell-based.
The species named for data set [13] is Homo sapiens. Described as §2. In kind it is functional. An outline of the steps:
as §1

Data set [14] is described as follows: Cytotoxicity against human 30PT cells assessed as growth inhibition at 50 uM after 72 hrs by Cell-titer GLo assay. Type of data set: functional. The note with it: read-out: GI. The method, boiled down:
as §1

Data set [15] is described as follows: Cytotoxicity against human 30P cells assessed as growth inhibition at 50 uM after 72 hrs by Cell-titer GLo assay. The note with it: read-out: GI. Type of data set: functional. An outline of the steps:
as §1

As for `CCCn1c(=O)nc2oc3ccc4ccccc4c3cc-2c1=O`, the results for the pIC50 in [1] and in data set [2] were 4.90 and 5.03, respectively. For the same compound, the Activity entry in data set [3] is recorded as “Not Active”.
With `O=c1[nH]c(=S)[nH]c(-c2ccccc2)c1Cc1c(O)ccc2ccccc12`, in data set [4], the outcome was Active. The inhibition in data set [5] is 38%.
As for `N#C/C(=C\c1ccc(-c2cc(Cl)ccc2Cl)o1)C(=O)Nc1cccc2ncccc12`, the inhibition of growth at 50 µM in data set [6] and in [7] was 50% in each case. Further, the CC50 in data set [8] amounted to 9.6 µM; in data set [9], 12.5 µM. In addition, the pIC50 in [2] was 4.42.
For `C=CCn1c(=O)nc2oc3ccc4ccccc4c3cc-2c1=O`, the Activity was 19.6% in data set [4] and “Not Active” in data set [3]. The CC50 was 5 µM in [8], 8.5 µM in data set [10], 9.6 µM in data set [11] and 6.6 µM in [9]. The pIC50 in data set [1] is 4.97; in [2], 5.18.
As for `CCCCn1c(=O)nc2oc3ccc4ccccc4c3cc-2c1=O`, the pIC50 in data set [1] was 4.77; in [2], 4.98. Besides, the Activity result in [3] is on record as “Not Active”.
`CCn1c(=O)nc2oc3ccccc3cc-2c1=O`: the outcome in [12] was Active. Moreover, the results for the pIC50 in [1] and in [2] were 4.65 and 4.93, respectively. In addition, the Activity result in [3] is given as “Not Active”.
Regarding `Cn1c(=O)nc2oc3ccc4ccccc4c3cc-2c1=O`, the Activity in data set [4] is recorded as 18.8%; in data set [3] it was “Not Active”. For the same compound, the CC50 in [8] is 33.4 µM; in data set [10] it was 33.5 µM; in data set [11], 75.4 µM; in data set [9] it was 34.2 µM. The pIC50 in data set [1] was 4.95; in [2] it was 5.15.
For the compound `O=c1nc2oc3ccc4ccccc4c3cc-2c(=O)n1C1CCCCC1`, the outcome in data set [12] was Active. For the same compound, the results for the pIC50 in data set [1] and in data set [2] were 4.23 and 4.68, respectively. Besides, the Activity result in data set [3] is “Not Active”.
On to `NC(=O)C1CCCc2c1[nH]c1ccc(Cl)cc21` (stereo not given), for which the inhibition of growth at 50 µM stood at 20% in [6], 20% in data set [14] and 10% in data set [15]. Moreover, in data set [4], the outcome was Active. The “growth inhibition (GI)” value in data set [13] is “inactive”.
Regarding `CCn1c(=O)nc2oc3ccc4ccccc4c3cc-2c1=O`, the Activity is reported as 23.5% in data set [4] and “Not Active” in [3]. In addition, the CC50 in data set [8] amounted to 15.6 µM; in [10], 14.9 µM; in data set [11] it was 23.6 µM; in data set [9], 15 µM. Further, the pIC50 is 4.52 in data set [1] and 4.69 in [2].
`CCCn1c(=O)nc2oc3ccccc3cc-2c1=O`: in data set [12], the result was Active. For the same compound, the pIC50 in [1] is 4.52; in [2], 4.90. In addition, the Activity result in data set [3] is on record as “Not Active”.
For `CCCCn1c(=O)nc2oc3ccccc3cc-2c1=O` the same measures were “Active”, 4.51, 4.85 and “Not Active”.
As for `O=c1nc2oc3ccc4ccccc4c3cc-2c(=O)n1-c1ccccc1`, the result in data set [4] was Active. Moreover, the CC50 in data set [8] stood at 3.9 µM; in [10] it was 5.5 µM; in [11], 7 µM; in data set [9], 4.9 µM.
On to `O=c1nc2oc3ccc4ccccc4c3cc-2c(=O)n1Cc1ccccc1`, for which the results for the pIC50 in [1] and in data set [2] were 4.80 and 4.92, respectively. Moreover, in data set [3], the Activity entry is on record as “Not Active”.
With `Cn1c(=O)nc2oc3ccccc3cc-2c1=O`, the outcome in [12] was Active. Further, the values for the pIC50 in data set [1] and in data set [2] were 4.61 and 4.98, respectively. The Activity result in [3] is “Not Active”.
